From the RNAGym collection of RNA variant scans (doi:10.1126/science.aae0568)
This sample holds only a part of the variants without activity.

B1: tRNA (parent)
chain: GUUCCGUUGGCGUAAUGGUAACGCGUCUCCCUCCUAAGGAGAAGACUGCGGGUUCGAGUCCCGUACGGAACG

Variants of: B1
Assay: yeast fitness relative to wild type (ratio to wild type); higher = fitter; tRNA-Arg(CCU), competitive growth, 37 C, YPD
In short: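 The tRNA-Arg(CCU) gene variants were made by chemical synthesis with a 3% per-site mutation rate at 69 sites and inserted at the native genomic locus of Saccharomyces cerevisiae. After pooling, the strains were competed in YPD at 37°C for 24 hours in six parallel replicates. Gene amplicons from the start population and each end population were read by 100-nucleotide paired-end sequencing, and Darwinian fitness relative to wild type was taken from genotype frequency changes. Genotypes needed ≥ 100 starting reads, and estimates < 0.5 were set to 0.5.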

Row | Variant | yeast fitness
1 | U2C A21G G68A | 0.864
2 | U2C A21G A65U | 0.665
3 | U2A U16A U19A C46U | 0.714
4 | U2C A45C C49U | 0.698
5 | U2C A15C U19C C22G C34U G39C C62U A65C | ≤ 0.5
6 | U2C C11G C24A C55A | 0.786
7 | U2C C4U A42G | 0.512
8 | U2C A20C | 0.98
9 | U2C A20G | 0.98
10 | U2C A40U U54A | ≤ 0.5
11 | U2C C24G C30U C62U | ≤ 0.5
12 | U2C C30G C33A A65C | ≤ 0.5
13 | U2C C34U A65U | 0.6
14 | U2C C11G A14C C61U U64A | 0.623
15 | U2A U16G G41C | 0.649
16 | U2A U13A A21C A42G | ≤ 0.5
17 | U2C A40G A43U A45C A57G A65C | 0.52
18 | U2A U16C G44C G52A | ≤ 0.5
19 | U2A U28A C55G A70G | ≤ 0.5
20 | U2C C4G C27G U32A U35C C49A U59C | ≤ 0.5
21 | U2C C31U | 0.892

Row | Variant | yeast fitness
22 | U2C C31A | 0.879
23 | U2C C31G | 1.04
24 | U2C A15C G23A C31G A45U | 0.61
25 | U2C C46U G50A | 0.737
26 | U2C A21G A36G G38C | ≤ 0.5
27 | U2C A43G C49A A57U | ≤ 0.5
28 | U2C C24G A37G G58A G67A | ≤ 0.5
29 | U2C C29U G38C A43U U53G G63C | ≤ 0.5
30 | U2C A14C G39A | ≤ 0.5
31 | U2C A40C C66U | 0.524
32 | U2C C27U G41A | 1.06
33 | U2A U16A C31G | 0.875
34 | U2C C27U A69C | 0.729
35 | U2C A14G A42C | 0.575
36 | U2A U16G G50C C55U C60G A69G | ≤ 0.5
37 | U2C A14U C61G A70G | ≤ 0.5
38 | U2C A36C G38C C55U C62A | ≤ 0.5
39 | U2C C24G A42U | ≤ 0.5
40 | U2C A15U A20U | ≤ 0.5
41 | U2C C24U C31U C46A U59A C61A | ≤ 0.5
42 | U2C A21U U35A G41C U47A G67C | ≤ 0.5

Row | Variant | yeast fitness
43 | U2C A57C | 0.679
44 | U2C A57U | 0.685
45 | U2C A20C A65U | 0.641
46 | U2C A40G C61A | ≤ 0.5
47 | U2C A42G C55U | ≤ 0.5
48 | U2C C4A C29G | 0.704
49 | U2C A43U G50A U54G G68C | ≤ 0.5
50 | U2C A21C A42U U54A | ≤ 0.5
51 | U2C C31G U35A A69U | ≤ 0.5
52 | U2A U7C G25A A36U | ≤ 0.5
53 | U2C A45G G68A | ≤ 0.5
54 | U2C A14G G18A G41A A69C | ≤ 0.5
55 | U2C A45G G56C | 0.575
56 | U2A U3G U32A C60A | ≤ 0.5
57 | U2C C24G U26G C34A A36C | ≤ 0.5
58 | U2C A15G A69C | 0.691
59 | U2C C11A A14C C22U A45U | ≤ 0.5
60 | U2C A42G A45C C61G | ≤ 0.5
61 | U2A U16C C30A G67C | 0.557
62 | U2C C27G A43U A45U A69U | ≤ 0.5
63 | U2A U3G C5U C29G C30G C46G | ≤ 0.5

Row | Variant | yeast fitness
64 | U2C A14G G18A U32A C66G | ≤ 0.5
65 | U2C A40C A57C C66U | ≤ 0.5
66 | U2C A14G C29A C46G | ≤ 0.5
67 | U2C A20G C27G A37C G38C A43G A69U | ≤ 0.5
68 | U2C A37U G52A | ≤ 0.5
69 | U2C C4A C27G C34G G51A | 0.514
70 | U2A U7G C24G C29A A43U U53A A57U A65U | ≤ 0.5
71 | U2A U7A U32A | ≤ 0.5
72 | U2C A21G C33G A69C | 0.57
73 | U2A U19A A20C U26A | 0.578
74 | U2C A14C C46A | ≤ 0.5
75 | U2C C27A A40G C61G | ≤ 0.5
76 | U2A U28C G41C U54A | 0.56
77 | U2C C31G U35A G63A | ≤ 0.5
78 | U2C C30A | 0.89
79 | U2C C30U | 0.967
80 | U2C A14G G18A U32A G44A | 0.527
81 | U2C A37G G38C C49U G52C A57C A65C | ≤ 0.5
82 | U2C A14G C46U C60A | ≤ 0.5
83 | U2C A15U C34A G39C A40C G56C C61G C62G G68C | ≤ 0.5
84 | U2C C5G C30G G44A | ≤ 0.5
